# Sampled rows, rich in hits. Any-hit rate of the full collection: about 4.1%.
# KCNQ1 block = inhibitors of human KCNQ1 channel, primary screen, cell-based, thallium flux, high-throughput. actives 1.3% (n = 310,000). B-score at 10 µM. CHO-K1 KCNQ1, FluxOR thallium flux fluorescence; hits give high values;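 active = compounds whose thallium flux B-score, printed positive for inhibition, exceeds three library SD while starting fluorescence stays within three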;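 also: channel opened by potassium depolarization with thallium stimulus after 20 min compound exposure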
# Cl transport mod = KCC2 cotransporter modulators, thallium flux, primary screen, cell-based, HEK293 KCC2, FluoZin-2 fluorescence, MLSMR | actives 2.2% (n = 190,000) | Solute carrier family 12 member 5 (Homo sapiens), Q9H2X9 | KCC2 cells, thallium flux FluoZin-2 fluorescence | B-score of Tl+ flux slope (higher = more flux/activation; lower = inhibition) at 10 µM;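 active = thallium flux slope and its plate-corrected score both differing from the plate sample mean at a set confidence after two filtering rounds, in either direction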;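 also: slope of fluorescence scaled to starting intensity during 10 to 20 s after thallium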
# Target sequence (Q9H2X9 whole entry, looked up): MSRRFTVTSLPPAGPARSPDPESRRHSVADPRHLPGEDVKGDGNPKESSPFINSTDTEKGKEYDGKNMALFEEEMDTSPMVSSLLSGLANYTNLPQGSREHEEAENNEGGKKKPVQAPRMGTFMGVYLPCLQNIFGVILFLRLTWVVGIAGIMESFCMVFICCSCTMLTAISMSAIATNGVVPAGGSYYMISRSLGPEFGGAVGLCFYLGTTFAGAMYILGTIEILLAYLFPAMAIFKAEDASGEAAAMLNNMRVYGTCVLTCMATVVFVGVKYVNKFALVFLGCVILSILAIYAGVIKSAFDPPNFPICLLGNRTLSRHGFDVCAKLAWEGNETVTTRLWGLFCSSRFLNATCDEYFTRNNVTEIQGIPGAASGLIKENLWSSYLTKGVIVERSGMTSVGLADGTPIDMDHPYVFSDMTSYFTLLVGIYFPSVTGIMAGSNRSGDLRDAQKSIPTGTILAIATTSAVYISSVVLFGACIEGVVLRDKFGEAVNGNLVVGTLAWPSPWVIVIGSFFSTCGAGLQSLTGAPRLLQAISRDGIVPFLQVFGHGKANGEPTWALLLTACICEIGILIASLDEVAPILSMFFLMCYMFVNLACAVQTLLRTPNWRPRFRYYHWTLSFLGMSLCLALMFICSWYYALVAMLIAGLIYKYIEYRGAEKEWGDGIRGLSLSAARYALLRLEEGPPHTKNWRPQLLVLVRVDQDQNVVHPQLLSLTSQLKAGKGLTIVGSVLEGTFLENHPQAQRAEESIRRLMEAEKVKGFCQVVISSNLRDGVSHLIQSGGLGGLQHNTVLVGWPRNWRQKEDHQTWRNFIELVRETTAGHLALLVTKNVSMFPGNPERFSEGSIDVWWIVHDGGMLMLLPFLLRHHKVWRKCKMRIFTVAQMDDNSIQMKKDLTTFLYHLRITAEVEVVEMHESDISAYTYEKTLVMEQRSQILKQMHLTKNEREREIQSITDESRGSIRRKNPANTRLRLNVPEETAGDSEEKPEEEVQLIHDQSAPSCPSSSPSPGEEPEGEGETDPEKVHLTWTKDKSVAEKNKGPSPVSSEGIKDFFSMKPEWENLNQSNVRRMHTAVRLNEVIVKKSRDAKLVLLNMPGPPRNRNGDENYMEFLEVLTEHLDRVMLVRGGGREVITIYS
# KCNK3 inh = human KCNK3 channel inhibitors, primary screen, CHO cells, FluxOR thallium flux, B-score; Potassium channel subfamily K member 3 (Homo sapiens), O14649; FluxOR fluorescence; hits give low values; B-score at 10 µM; actives 0.84% (n = 340,000);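 active = B-score under library mean minus 4 SD, starting fluorescence ratio at most library mean plus 5 SD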;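 also: more negative B-score means stronger inhibition of thallium flux through KCNK3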
# KCNQ1 act = potentiators or activators of KCNQ1 channel, primary screen, cell-based, thallium flux, high-throughput; Potassium voltage-gated channel subfamily KQT member 1 (Homo sapiens), P51787; CHO-K1 KCNQ1, thallium flux FluxOR fluorescence; hits give high values; B-score at 10 µM; actives 0.35% (n = 310,000);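 active = fluorescence ratio B-score, a plate-corrected score, at least three library SD, with initial intensity B-score within 5 SD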
#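 Assay system: CHO-K1 cells stably expressing KCNQ1; Medium: assay buffer with matched DMSO; Also added: K+/Tl+ depolarizing stimulus; Dosing: single dose; Timing: dye 90 min, compound 20 min, room temperature; Measured by: kinetic FluxOR thallium fluorescence, 10-s 1-Hz baseline, 110-s post-stimulus read; Read-out: peak-minus-minimum fluorescence over initial fluorescence, negative-control normalized, B-scored.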
# KCNK9 inh = KCNK9 potassium channel inhibitors, primary screen, HEK293 cells, thallium flux | Potassium channel subfamily K member 9 (Homo sapiens), Q9NPC2 | FluxOR thallium flux fluorescence; hits give low values | B-score at 10 µM | actives 1.2% (n = 310,000);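 active = ratio B-score over 3 SD below the library mean, with starting fluorescence within 5 SD of its mean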;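 also: negative B-score means less thallium flux so channel inhibition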
# hERG protect = hERG rescue from dofetilide block, primary screen, cell-based, CHO-hERG, FluxOR thallium flux, dofetilide IC70; Voltage-gated inwardly rectifying potassium channel KCNH2 (Homo sapiens), Q12809; activation (rescue from dofetilide block), less the hit threshold, % at 10 µM; dofetilide IC70 present; actives 0.51% (n = 310,000);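 active = activation above the mean of controls blocked by dofetilide plus 5 SD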;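 also: thallium influx through hERG after potassium depolarization seen as dye fluorescence rise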
# * = called active by the depositor; i = inactive; · = no result given.
SMILES,KCNQ1 block,Cl transport mod,KCNK3 inh,KCNQ1 act,KCNK9 inh,hERG protect
Oc1ccc(NCc2ccccc2OCc2ccccc2F)cc1,i,-1.76,i,i,i,-12.0
Cc1ccc(-c2csc3ncnc(N4CCN(S(=O)(=O)c5cccs5)CC4)c23)cc1,·,·,i,·,·,·
O=C1NC(=S)S/C1=C\c1ccc(SCc2ccco2)o1,·,119*,i,·,·,·
Cn1c(COc2cccc3ccccc23)nnc1SCC(=O)OC1CCCCC1,i,-1.05,i,i,i,-11.5
O=[N+]([O-])c1cc(C(F)(F)F)ccc1NCCNC(=S)Nc1ccc(Cl)cc1,6*,·,i,i,i,-4.5
COc1ccc(-c2cnnc(N/N=C/c3ccc(-c4ccc([N+](=O)[O-])cc4)o3)n2)cc1,·,-0.578,i,·,·,·
Cc1c(Cl)cccc1NC(=O)CN1CCC(C(O)(c2ccccc2)c2ccccc2)CC1,11*,-1.22,i,i,i,-14.4
O=C(NC(=S)N1CCCC1)c1ccc(Cl)cc1Cl,i,·,i,i,i,1.1
C/C(=N\Nc1ccccc1Cl)c1ccc(-n2ccnc2)cc1,i,0.932,i,i,i,-15.9
CSC1=C(C#N)C(c2ccncc2)C(C(=O)Nc2ccccc2)=C(C)N1 (centres undefined),i,-0.116,i,i,i,-17.4
COc1ccc(C(c2c(NC(=O)c3ccco3)sc(C)c2C)N2CCOCC2)cc1 (centres undefined),·,·,-10.8*,·,·,·
CC(=O)N1N=C(c2ccc(Br)cc2)OC1(C)CC(=O)Nc1ccccc1 (centres undefined),i,1.07,i,i,i,-7.3
O=[N+]1C2=C(CCCC2)N([O-])C12CCCC2,i,0.0738,i,i,i,-3.3
O=C(OC(C(=O)Nc1cc(Cl)cc(Cl)c1)c1ccccc1)C1=COCCO1 (centres undefined),i,-0.0489,i,i,i,-8.0
Cc1ccc(C(=O)N2CCN(Cc3ccc4c(c3)OCO4)CC2)c(Cl)c1,i,·,i,i,i,-9.5
O=C1NC(=S)S/C1=C\c1ccc(SCc2ccccc2)o1,·,29.1*,i,·,·,·
CCOC(=O)c1c(C)[nH]c(N=Nc2ccc(C)cc2)c1C,i,0.00924,i,i,i,-5.0
CCN(Cc1ccccc1)C(=O)c1oc2ccc(C)cc2c1C,i,·,i,i,i,5.0*
O=[N+]([O-])c1cc([N+](=O)[O-])c2cccnc2c1Oc1ccccc1O,8*,-1.82,i,i,i,-39.8
O=C(CS(=O)CC(=O)Nc1cnc2ccccc2c1)Nc1ccc(Cl)cc1 (centres undefined),i,·,i,i,i,-3.9
COc1ccc(/C=N/N(Cc2ccccc2)c2ccccc2)cc1O,6*,0.689,i,i,i,-19.3
CCOC(=O)C1=C(C)NC(C)=C(C(=O)OCC)C1c1ccc(C)o1,i,-1.35,i,i,i,-3.3
COc1ccc([C@@H]2C[C@H](c3ccccc3)Oc3cc(OC)c(OC)c(OC)c32)cc1,i,0.229,i,i,-6.82*,-15.9
CCOC(=O)N1CCN(C(=O)/C=C/c2ccc(OC)cc2)CC1,i,·,i,i,i,10.1*
CCOCCCNC(=O)C(NC(=O)Cc1cccs1)c1ccc(C)cc1 (centres undefined),i,-1.27,i,i,i,12.0*
CCN(CC)CCn1c(=S)[nH]c2cc(Cl)ccc2c1=O,i,25.5*,i,i,i,-8.7
O=C(CSc1nnc(-c2ccc(Cl)cc2)o1)NNC(=O)c1ccncc1,i,·,i,i,i,-2.9
